Calls of active or inactive are those of the source. The calls are words filed in the database; no cut-off is given here.
Columns and labels:
PC-3 [1] = assay: Antiproliferative activity against androgen-independent human PC3 cells at 100 uM after 72 hrs by MTT test; type: functional
Method in brief: (§1)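 Prostate carcinoma cells kept at 37 °C, 5% CO2 in RPMI 1640 with 10% fetal calf serum; seeded 1.8 × 10⁴ (PC 3) or 5.0 × 10⁴ (LNCaP) cells/well, grown 3 days, serum-starved 24 h for synchronization, then exposed 72 h to compounds in medium (<0.1% DMSO); growth read by colorimetric MTT. Mean of at least four independent determinations; single-dose lines at 100 μM.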

LNCaP [2] = assay: Cell cycle arrest in human LNCaP cells by accumulation at G1 phase at 10 uM after 72 hrs by FACS flow cytometry; type: functional
Method in brief: (§2)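 LNCaP or PC 3 cells seeded in 6-well plates, synchronized 24 h in serum-free medium, treated 72 h with varying compound concentrations; trypsinized cells pooled with supernatants, pelleted, fixed in cold ethanol overnight at 4 °C, then 30 min in PBS with RNase and propidium iodide. FACScan flow cytometry quantified sub-G1 (sub-diploid), G1, S and G2-M fractions as percent of cells.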

LNCaP [3] = assay: Cell cycle arrest in human LNCaP cells by accumulation at S phase at 10 uM after 72 hrs by FACS flow cytometry; type: functional; method in brief: as §2
LNCaP [4] = assay: Cell cycle arrest in human LNCaP cells by accumulation at subG1 phase at 10 uM after 72 hrs by FACS flow cytometry; type: functional; method in brief: as §2
LNCaP [5] = assay: Cell cycle arrest in human LNCaP cells assessed as induction of G1 block at 100 uM by FACS flow cytometry; type: functional, cell-based; method in brief: as §2
LNCaP [6] = assay: Antiproliferative activity against androgen-sensitive human LNCaP cells at 100 uM after 72 hrs by MTT test; type: functional; method in brief: as §1
LNCaP [7] = assay: Cell cycle arrest in human LNCaP cells by accumulation at G2M phase at 10 uM after 72 hrs by FACS flow cytometry; type: functional; method in brief: as §2
PC-3 [8] = assay: Cell cycle arrest in human PC3 cells by accumulation at S phase at 10 uM after 72 hrs by FACS flow cytometry; type: functional; method in brief: as §2
[9] = molecular target: T1, Polyunsaturated fatty acid 5-lipoxygenase (Homo sapiens, UniProt P09917); assay: Inhibition of 5LOX in human whole blood assessed as inhibition of calcium ionophore A 23187-stimulated 5HETE production by HPLC analysis; type: functional, tissue-based
T1 sequence (P09917 whole entry): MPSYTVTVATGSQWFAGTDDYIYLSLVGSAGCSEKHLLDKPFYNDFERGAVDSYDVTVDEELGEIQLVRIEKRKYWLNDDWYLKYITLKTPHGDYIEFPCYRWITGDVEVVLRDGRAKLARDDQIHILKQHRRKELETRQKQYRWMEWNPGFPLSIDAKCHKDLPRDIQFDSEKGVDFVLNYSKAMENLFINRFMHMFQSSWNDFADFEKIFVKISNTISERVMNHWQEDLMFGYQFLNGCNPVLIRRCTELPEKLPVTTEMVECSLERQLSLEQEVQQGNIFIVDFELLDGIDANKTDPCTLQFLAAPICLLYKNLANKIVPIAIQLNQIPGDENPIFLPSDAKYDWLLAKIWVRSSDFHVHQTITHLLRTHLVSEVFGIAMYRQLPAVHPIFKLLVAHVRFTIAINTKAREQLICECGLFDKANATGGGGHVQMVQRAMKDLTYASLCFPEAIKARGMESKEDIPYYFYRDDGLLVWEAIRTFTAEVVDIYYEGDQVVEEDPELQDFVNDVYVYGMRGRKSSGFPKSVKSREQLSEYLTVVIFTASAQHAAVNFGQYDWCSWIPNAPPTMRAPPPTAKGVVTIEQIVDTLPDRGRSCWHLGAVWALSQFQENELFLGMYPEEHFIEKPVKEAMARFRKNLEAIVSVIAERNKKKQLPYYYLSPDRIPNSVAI
Method in brief: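 Heparinized human whole blood, 1 mL aliquots, preincubated 15 min at 37 °C with compound or DMSO vehicle; then stimulated with 40 μM A 23187 for 15 min at 37 °C. 5-HETE extracted into ethyl acetate, then HPLC on a C18 column, methanol/water/acetic acid 80:20:0.08, pH 6.0, UV at 234 nm. IC50 from n = 2.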

PC-3 [10] = assay: Inhibition of MMP9 secretion in androgen-independent human PC3 cells; type: functional, cell-based
LNCaP [11] = assay: Antiproliferative activity against androgen-sensitive human LNCaP cells after 72 hrs by MTT test; type: functional, cell-based; method in brief: as §1
Homo sapiens = species on record: Homo sapiens; assay: Selectivity for COX2 over COX1
Method in brief: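 Ratio of COX-1 to COX-2 IC50s, each taken from PGE2 production in CHO cells transfected with COX-1 or with COX-2. Cells were seeded and, 18 h later, given fresh Ham's F12 with 10% fetal calf serum with or without compound. After 10 min they were stimulated with arachidonic acid, then for 10 min with calcium ionophore A 23187. Intracellular PGE2 was read by enzyme immunoassay, n = 2.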

[12] = molecular target: Prostaglandin G/H synthase 1 (Homo sapiens, UniProt P23219); assay: Inhibition of COX1 expressed in CHO cells assessed as inhibition of arachidonic acid-stimulated PGE2 production by enzyme immunoassay; type: functional, cell-based
PC-3 [13] = assay: Cell cycle arrest in human PC3 cells by accumulation at G1 phase at 10 uM after 72 hrs by FACS flow cytometry; type: functional; method in brief: as §2
PC-3 [14] = assay: Cell cycle arrest in human PC3 cells by accumulation at G2M phase at 10 uM after 72 hrs by FACS flow cytometry; type: functional; method in brief: as §2
PC-3 [15] = assay: Cell cycle arrest in human PC3 cells by accumulation at subG1 phase at 10 uM after 72 hrs by FACS flow cytometry; type: functional; method in brief: as §2
PC-3 [16] = assay: Antiproliferative activity against androgen-independent human PC3 cells after 72 hrs by MTT test; type: functional, cell-based; settings: PC-3, 72 h; method in brief: as §1
[17] = molecular target: T2, Prostaglandin G/H synthase 2 (Homo sapiens, UniProt P35354); assay: Inhibition of COX2 expressed in CHO cells assessed as inhibition of arachidonic acid-stimulated PGE2 production by enzyme immunoassay
T2 sequence (P35354 whole entry): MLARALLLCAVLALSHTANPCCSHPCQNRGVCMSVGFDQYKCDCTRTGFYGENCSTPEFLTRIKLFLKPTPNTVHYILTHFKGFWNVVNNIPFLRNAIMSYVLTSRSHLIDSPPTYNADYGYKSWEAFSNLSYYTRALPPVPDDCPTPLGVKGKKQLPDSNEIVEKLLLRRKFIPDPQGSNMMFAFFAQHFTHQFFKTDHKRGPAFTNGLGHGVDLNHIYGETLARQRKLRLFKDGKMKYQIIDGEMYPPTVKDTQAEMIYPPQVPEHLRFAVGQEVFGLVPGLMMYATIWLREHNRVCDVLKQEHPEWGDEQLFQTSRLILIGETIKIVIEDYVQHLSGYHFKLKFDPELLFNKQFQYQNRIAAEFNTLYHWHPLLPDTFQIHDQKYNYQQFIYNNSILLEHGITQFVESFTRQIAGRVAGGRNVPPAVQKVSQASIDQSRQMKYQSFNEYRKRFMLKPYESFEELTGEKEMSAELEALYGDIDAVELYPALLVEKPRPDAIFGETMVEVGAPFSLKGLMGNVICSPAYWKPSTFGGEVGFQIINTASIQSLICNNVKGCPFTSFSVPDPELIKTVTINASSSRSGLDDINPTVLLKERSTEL

LNCaP [18] = assay: Cell cycle arrest in human LNCaP cells by accumulation at G2M phase at 50 uM after 72 hrs by FACS flow cytometry; type: functional; method in brief: as §2
PC-3 [19] = assay: Cell cycle arrest in human PC3 cells by accumulation at G1 phase at 50 uM after 72 hrs by FACS flow cytometry; type: functional; method in brief: as §2
LNCaP [20] = assay: Cell cycle arrest in human LNCaP cells by accumulation at subG1 phase at 50 uM after 72 hrs by FACS flow cytometry; type: functional; method in brief: as §2
PC-3 [21] = assay: Cell cycle arrest in human PC3 cells by accumulation at S phase at 50 uM after 72 hrs by FACS flow cytometry; type: functional; method in brief: as §2
PC-3 [22] = assay: Cell cycle arrest in human PC3 cells by accumulation at subG1 phase at 50 uM after 72 hrs by FACS flow cytometry; type: functional; method in brief: as §2
LNCaP [23] = assay: Cell cycle arrest in human LNCaP cells by accumulation at S phase at 50 uM after 72 hrs by FACS flow cytometry; type: functional; method in brief: as §2
PC-3 [24] = assay: Cell cycle arrest in human PC3 cells by accumulation at G2M phase at 50 uM after 72 hrs by FACS flow cytometry; type: functional; method in brief: as §2
LNCaP [25] = assay: Cell cycle arrest in human LNCaP cells by accumulation at G1 phase at 50 uM after 72 hrs by FACS flow cytometry; type: functional; method in brief: as §2
LNCaP [26] = assay: Cell cycle arrest in human LNCaP cells by accumulation at G1 phase at 100 uM after 72 hrs by FACS flow cytometry; type: functional; method in brief: as §2
LNCaP [27] = assay: Cell cycle arrest in human LNCaP cells by accumulation at subG1 phase at 100 uM after 72 hrs by FACS flow cytometry; type: functional; method in brief: as §2
LNCaP [28] = assay: Cell cycle arrest in human LNCaP cells by accumulation at G2M phase at 100 uM after 72 hrs by FACS flow cytometry; type: functional; method in brief: as §2
PC-3 [29] = assay: Cell cycle arrest in human PC3 cells by accumulation at G2M phase at 100 uM after 72 hrs by FACS flow cytometry; type: functional; method in brief: as §2
LNCaP [30] = assay: Cell cycle arrest in human LNCaP cells by accumulation at S phase at 100 uM after 72 hrs by FACS flow cytometry; type: functional; method in brief: as §2
PC-3 [31] = assay: Cell cycle arrest in human PC3 cells by accumulation at G1 phase at 100 uM after 72 hrs by FACS flow cytometry; type: functional; method in brief: as §2
PC-3 [32] = assay: Cell cycle arrest in human PC3 cells by accumulation at S phase at 100 uM after 72 hrs by FACS flow cytometry; type: functional; method in brief: as §2
PC-3 [33] = assay: Cell cycle arrest in human PC3 cells by accumulation at subG1 phase at 100 uM after 72 hrs by FACS flow cytometry; type: functional; method in brief: as §2

Sequence of Prostaglandin G/H synthase 1 (P23219 whole entry): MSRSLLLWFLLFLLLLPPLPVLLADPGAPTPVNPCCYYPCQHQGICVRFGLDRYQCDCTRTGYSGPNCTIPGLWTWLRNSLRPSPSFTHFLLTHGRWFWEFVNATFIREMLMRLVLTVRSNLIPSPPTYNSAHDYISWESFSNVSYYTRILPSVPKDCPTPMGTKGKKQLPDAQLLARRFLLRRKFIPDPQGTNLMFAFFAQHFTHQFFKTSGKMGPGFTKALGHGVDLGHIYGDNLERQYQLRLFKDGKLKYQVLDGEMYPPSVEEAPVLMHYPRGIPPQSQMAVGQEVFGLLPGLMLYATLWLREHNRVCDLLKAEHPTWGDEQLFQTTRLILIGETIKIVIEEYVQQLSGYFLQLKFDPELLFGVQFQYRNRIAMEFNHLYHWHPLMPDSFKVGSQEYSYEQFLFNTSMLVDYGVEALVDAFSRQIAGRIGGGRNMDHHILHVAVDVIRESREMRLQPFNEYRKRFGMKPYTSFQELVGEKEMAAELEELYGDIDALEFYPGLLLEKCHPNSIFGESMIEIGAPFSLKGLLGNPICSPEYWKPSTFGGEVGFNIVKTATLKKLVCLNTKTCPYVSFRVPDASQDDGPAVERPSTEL

Compound	Activity (PC-3 [1])	Activity (LNCaP [2])	Activity (LNCaP [3])	Activity (LNCaP [4])	Activity (LNCaP [7])	IC50 [9]	IC50 (LNCaP [11])	IC50 [12]	IC50 (PC-3 [16])	also measured
CS(=O)(=O)c1ccc(C2=C(c3ccccc3)C(=O)OC2)cc1 [ROFECOXIB]	15%	69.4%	11.4%	4%	15.2%	–	–	–	–	Activity (LNCaP [5]): inactive; Activity (LNCaP [6]): 0%
COC1(c2cc(F)cc(OCc3cc(-c4ccccc4)n(-c4ccc(S(N)(=O)=O)cc4)n3)c2)CCOCC1	–	74.2%	6.9%	10.8%	8.2%	740 nM	49.7 µM	25.7 µM	45.9 µM	Activity (PC-3 [8]): 6.6%; Activity (PC-3 [10]): Active; Selectivity ratio (Homo sapiens): 257; Activity (PC-3 [13]): 71.5%; Activity (PC-3 [14]): 19.5%; Activity (PC-3 [15]): 2.1%; IC50 [17]: 100 nM
Cc1ccc(-c2cc(C(F)(F)F)nn2-c2ccc(S(N)(=O)=O)cc2)cc1 [CELECOXIB]	–	75.7%	9%	3.9%	11.3%	> 10000 nM	50.4 µM	–	47 µM	Activity (LNCaP [18]): 11.1%; Activity (PC-3 [19]): 68.5%; Activity (LNCaP [20]): 4%; Activity (PC-3 [21]): 5.8%; Activity (PC-3 [22]): 2.4%; Activity (LNCaP [23]): 6.9%; Activity (PC-3 [24]): 23.5%; Activity (LNCaP [25]): 78%
COC1(c2cc(F)cc(OCc3cc(-c4ccccc4)n(-c4ccc(S(C)(=O)=O)cc4)n3)c2)CCOCC1	45%	70.1%	11.2%	3.6%	14.7%	300 nM	83.4 µM	26.1 µM	–	Activity (LNCaP [26]): 74.2%; Activity (LNCaP [27]): 3.9%; Activity (LNCaP [28]): 12%; Activity (PC-3 [29]): 25.9%; Activity (LNCaP [30]): 9.9%; Activity (PC-3 [31]): 67.8%; Activity (PC-3 [32]): 5.1%; Activity (PC-3 [33]): 1.2%
